The subject of data set [1] is Staphylococcus aureus. Kind of data set: Antibacterial activity against Staphylococcus aureus. The format is functional.
Data set [2] relates to Staphylococcus aureus. Kind of data set: Antibacterial activity against methicillin-resistant Staphylococcus aureus BAA1762 infected in Swiss Webster systemic infection model assessed as survival rate at 100 mg/kg, sc administered 1 hr post infection on day 0, day 1 and 2 with 24 hrs dosing interval and measured for additional 4 days (reference value: 0%). The note with it: route subcutaneous. The format is functional. The procedure, abridged:
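Mice made neutropenic with ip cyclophosphamide (150 mg/kg day −4, 100 mg/kg day −1). MRSA grown in Mueller Hinton broth at 37 °C to mid-log, washed and diluted in BHI, then given ip at 2×10^7 cells. Compound in ethanol/PEG-400/saline (40/20/40) given sc once daily for 3 days. Vehicle-treated infected controls. Survival checked twice daily for 7 days.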

For data set [3], the system named is Mus musculus. Kind of data set: Volume of distribution at steady state in Swiss Webster mouse at 10 mg/kg, iv by LC/MS/MS analysis. The format is ADME, organism-based. The arrangement: dose 10 mg/kg, route intravenous. The note with it: in vivo. The procedure, abridged: (§1)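 Healthy Swiss Webster mice received a single dose, either 10 mg/kg iv or 40 mg/kg sc. Blood was drawn at 5, 15 and 30 min and 1, 2, 4, 7 and 24 h (n = 3). Each mouse gave two consecutive samples, retro-orbital then cardiac puncture, into EDTA. Plasma was deproteinized with acetonitrile and analysed by LC-MS/MS. Parameters came from noncompartmental analysis. sc bioavailability was calculated after dose normalization.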

Data set [4] concerns Mus musculus. Kind of data set: Apparent volume of distribution in Swiss Webster mouse at 10 mg/kg, iv by LC/MS/MS analysis. Also on record: dose 10 mg/kg, route intravenous. The note with it: in vivo. Format: ADME, organism-based. The method in brief: as §1
Data set [5] is described as follows: Clearance at steady state in Swiss Webster mouse at 10 mg/kg, iv by LC/MS/MS analysis. The format is ADME, organism-based. The arrangement: dose 10 mg/kg, route intravenous. The note with it: in vivo. The procedure, abridged: as §1
The nature of data set [6]: Mean residence time in Swiss Webster mouse at 10 mg/kg, iv by LC/MS/MS analysis. The conditions noted are these: in vivo. The format is ADME, organism-based. The arrangement: dose 10 mg/kg, route intravenous. The method in brief:
as §1

Data set [7] in a line: Half life in Swiss Webster mouse at 10 mg/kg, iv by LC/MS/MS analysis. The format is ADME, organism-based. Also on record: dose 10 mg/kg, route intravenous. The note with it: in vivo. The method in brief:
as §1

Data set [8] in a line: Cmax in Swiss Webster mouse at 10 mg/kg, iv by LC/MS/MS analysis. The note with it: in vivo. The format is ADME, organism-based. Also on record: dose 10 mg/kg, route intravenous. The method in brief: as §1
The nature of data set [9]: Tmax in Swiss Webster mouse at 10 mg/kg, iv by LC/MS/MS analysis. Format: ADME, organism-based. The arrangement: dose 10 mg/kg, route intravenous. The conditions noted are these: in vivo. The method in brief: as §1
A short description of data set [10]: AUC (0 to infinity) in Swiss Webster mouse at 10 mg/kg, iv by LC/MS/MS analysis. The format is ADME, organism-based. The arrangement: time infinity, dose 10 mg/kg, route intravenous. The note with it: plasma. The method in brief: as §1
A short description of data set [11]: Ratio of AUC for Swiss Webster mouse at 10 mg/kg, iv to MIC for methicillin-resistant Staphylococcus aureus BAA1762. The procedure, abridged:
(§2)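 Healthy Swiss Webster mice were given a single dose, iv at 10 mg/kg or sc at 40 mg/kg. Blood was taken at 5, 15 and 30 min and 1, 2, 4, 7 and 24 h (n = 3), with EDTA as anticoagulant. Plasma was protein-precipitated with acetonitrile and analysed by LC-MS/MS. AUC0-∞ (h*μg/mL) came from noncompartmental analysis and was divided by MIC (μg/mL).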

Data set [12] can be described thus: Mean residence time in Swiss Webster mouse at 40 mg/kg, sc by LC/MS/MS analysis. Format: ADME, organism-based. The arrangement: dose 40 mg/kg, route subcutaneous. The note with it: in vivo. The method in brief: as §1
Data set [13] can be described thus: Half life in Swiss Webster mouse at 40 mg/kg, sc by LC/MS/MS analysis. Format: ADME, organism-based. Also on record: dose 40 mg/kg, route subcutaneous. The conditions noted are these: in vivo. The procedure, abridged:
as §1

Data set [14] in a line: Cmax in Swiss Webster mouse at 40 mg/kg, sc by LC/MS/MS analysis. Format: ADME, organism-based. The arrangement: dose 40 mg/kg, route subcutaneous. The conditions noted are these: in vivo. The procedure, abridged:
as §1

A short description of data set [15]: AUC (0 to infinity) in Swiss Webster mouse at 40 mg/kg, sc by LC/MS/MS analysis. Format: ADME, organism-based. Also on record: time infinity, dose 40 mg/kg, route subcutaneous. The note with it: plasma. The method in brief:
as §1

The nature of data set [16]: Ratio of AUC for Swiss Webster mouse at 40 mg/kg, sc to MIC for methicillin-resistant Staphylococcus aureus BAA1762. The note with it: route subcutaneous. The procedure, abridged: as §2
Data set [17] can be described thus: Bioavailability in Swiss Webster mouse at 40 mg/kg, sc by LC/MS/MS analysis. The note with it: in vivo. Format: ADME, organism-based. The procedure, abridged:
as §1

Data set [18] has as its system Staphylococcus aureus. Put plainly: Antibacterial activity against methicillin-resistant Staphylococcus aureus BAA1762 infected in Swiss Webster thigh infection model assessed as remaining bacterial burden at 40 mg/kg, sc administered 1 hr post challenge (reference value: 9 log10 CFU). The conditions noted are these: route subcutaneous.
The test system of data set [19] is Staphylococcus aureus. Put plainly: Antibacterial activity against methicillin-resistant Staphylococcus aureus BAA1762 infected in Swiss Webster thigh infection model assessed as remaining bacterial burden at 100 mg/kg, sc administered 1 hr post challenge (reference value: 9 log10 CFU). The conditions noted are these: route subcutaneous.

Here are results for 1 compound from ChEMBL document CHEMBL3352599, “Radiosynthesis and biological evaluation of a novel enoyl-ACP reductase inhibitor for Staphylococcus aureus” (Eur J Med Chem, 2014).

≈ marks a conversion by molar mass, not a printed value.

In data set [1], `CCCCCCc1ccc(Oc2ccccc2C#N)c(O)c1` came in with a minimal inhibitory concentration (MIC) of 0.5 µg/mL (≈ 1.69 µM). In addition, the survival at 100 mg/kg in data set [2] was determined as 50%. In [3], this compound came in with a distribution volume (Vdss) of 475.6 mL. Further, the Vz in [4] amounted to 704.1 mL. Besides, the clearance in [5] is 7.31 mL/min. Also, the values for the mean residence time MRT in data set [6] and in data set [12] were 0.65 h and 6.47 h, respectively. Also, the half-life is 1.01 h in data set [7] and 6.17 h in [13]. For the same compound, the results for the Cmax in [8] and in [14] were 840 ng/mL and 280 ng/mL, respectively. The Tmax in data set [9] came out at 4.8 min. Further, the total exposure AUC(0-inf) in data set [10] was 640 ng·h/mL; in data set [15] it was 1770 ng·h/mL. Further, the RatioAUC/MIC is listed as 1.28 in data set [11] and 3.54 in data set [16]. The same compound displayed a bioavailability in data set [17] of 69%. For the same compound, the “log10 CFU” value came out at 7 in data set [18] and 6 in data set [19].
